Reference: ChEMBL document CHEMBL4229494, “Novel tertiary sulfonamides as potent anti-cancer agents” (Bioorg Med Chem, 2018)
Values after ≈ are worked out from the molar mass of the structure shown.

Tests used:
MDA-MB-231 [1] = assay: Antiproliferative activity against human MDA-MB-231 cells after 24 hrs by SYBR green dye based fluorescence assay; assay type: functional, cell-based; conditions: MDA-MB-231, 24 h
Method in brief: (§1)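 Cells were plated at 500/well in DMEM/10% FBS and allowed to attach for 24 h at 37 °C, 5% CO2. They were then exposed to 1.6 nM–5 µM or DMSO. One plate was harvested every 24 h over 7 days and frozen at -20 °C. DNA was quantified by SYBR Green fluorescence (Ex495/Em535). Triplicate values relative to DMSO went to nonlinear regression for IC50.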

MCF7 [2] = assay: Synergistic antiproliferative activity against human MCF7 cells assessed as combination index at ED75 after 72 hrs in presence of doxorubicin by SYBR green dye based fluorescence assay; assay type: functional
Method in brief: (§2)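 Cells were plated at 2,000/well (DMEM, 10% FBS) and incubated 24 h at 37 °C, 5% CO2. Test compound at 1.6 nM–2 µM was given with or without doxorubicin (MCF-7: 1.6 nM–2 µM; MDA-MB-231: 4 nM–5 µM), or DMSO, for 72 h. DNA was measured by SYBR Green fluorescence (Ex495/Em535). Triplicate values relative to DMSO were used for IC50 and Chou-Talalay combination index analysis.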

MDA-MB-231 [3] = assay: Antitumor activity against human MDA-MB-231 cells xenografted in athymic nude mouse assessed as average tumor volume at 20 mg/kg, ip qd administered every consecutive day in presence of doxorubicin at 5 mg/kg/week measured on day 35 relative to control; assay type: functional
MDA-MB-231 [4] = assay: Antitumor activity against human MDA-MB-231 cells xenografted in athymic nude mouse assessed as decrease in tumor volume at 20 mg/kg, ip qd administered for 16 consecutive days in presence of doxorubicin at 5 mg/kg/week relative to control; assay type: functional; set-up: scale not given: the % may be the effect or the level left
MCF7 [5] = assay: Potentiation of doxorubicin-induced antiproliferative activity against human MCF7 cells at 8 nM after 72 hrs by SYBR green dye based fluorescence assay relative to control; assay type: functional; method in brief: as §2
MDA-MB-231 [6] = assay: Synergistic antiproliferative activity against human MDA-MB-231 cells assessed as combination index at ED75 after 72 hrs in presence of doxorubicin by SYBR green dye based fluorescence assay; assay type: functional; method in brief: as §2
[7] = Lipophilicity, log D of the compound at pH 3; assay type: physicochemical; conditions: buffer
Mus musculus [8] = assay: Upregulation of PARP cleavage expression level in tumors of athymic nude mouse xenografted with human MDA-MB-231 cells at 20 mg/kg, ip qd administered every consecutive day in presence of doxorubicin at 5 mg/kg/week measured on day 51 by Western blot analysis relative to control; assay type: functional
Method in brief: (§3)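 MDA-MB-231 xenograft tumors were excised from nu/nu mice at study termination (day 51), after 16 days of i.p. treatment started on day 35. p53, phospho-Ser15-p53 and PARP cleavage were quantified by Western blot and compared with vehicle-treated animals.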

MDA-MB-231 [9] = assay: Potentiation of doxorubicin-induced antiproliferative activity against human MDA-MB-231 cells at 8 nM after 72 hrs by SYBR green dye based fluorescence assay relative to control; assay type: functional; method in brief: as §2
[10] = Solubility of the compound; assay type: physicochemical
MDA-MB-231 [11] = assay: Synergistic antitumor activity against human MDA-MB-231 cells xenografted in athymic nude mouse assessed as reduction in tumor weight at 20 mg/kg, ip qd administered every consecutive day in presence of doxorubicin at 5 mg/kg/week measured on day 51; assay type: functional; set-up: scale not given: the % may be the effect or the level left
MCF7 [12] = assay: Synergistic antiproliferative activity against human MCF7 cells assessed as combination index at 8 nM after 72 hrs in presence of doxorubicin by SYBR green dye based fluorescence assay; assay type: functional; method in brief: as §2
[13] = Inhibition of human CYP450 at 50 uM; assay type: ADME
[14] = target: Voltage-gated inwardly rectifying potassium channel KCNH2 (Homo sapiens, UniProt Q12809); assay: Inhibition of human ERG up to 50 uM
MDA-MB-231 [15] = assay: Antitumor activity against human MDA-MB-231 cells xenografted in athymic nude mouse assessed as average tumor volume at 20 mg/kg, ip qd administered every consecutive day in presence of doxorubicin at 5 mg/kg/week measured on day 51 (reference value: 653 +/- 192 mm3); assay type: functional
[16] = Oral bioavailability in rat; assay type: ADME, organism-based; conditions: in vivo
Mus musculus [17] = assay: Upregulation of p53 protein expression level in tumors of athymic nude mouse xenografted with human MDA-MB-231 cells at 20 mg/kg, ip qd administered every consecutive day in presence of doxorubicin at 5 mg/kg/week measured on day 51 by Western blot analysis relative to control; assay type: functional; method in brief: as §3
MDA-MB-231 [18] = assay: Antitumor activity against human MDA-MB-231 cells xenografted in athymic nude mouse assessed as decrease in tumor volume at 20 mg/kg, ip qd administered for 16 consecutive days relative to control; assay type: functional; set-up: scale not given: the % may be the effect or the level left
MCF7 [19] = assay: Induction of apoptosis in human MCF7 cells after 24 hrs by caspase-Glo 3/7 reagent based luminescence assay; assay type: functional, cell-based; conditions: MCF7, 24 h
Method in brief: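 MCF-7 cells were plated at 25,000/well (DMEM, 10% FBS) and grown 24 h, then treated at 1.6 nM–5 µM or with DMSO for 24 h. Caspase 3/7 activity was read by Caspase-Glo 3/7 luminescence. Triplicate signals relative to DMSO were analysed by nonlinear regression.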

MCF7 [20] = assay: Synergistic antiproliferative activity against human MCF7 cells assessed as combination index at ED90 after 72 hrs in presence of doxorubicin by SYBR green dye based fluorescence assay; assay type: functional; method in brief: as §2
MDA-MB-231 [21] = assay: Synergistic antiproliferative activity against human MDA-MB-231 cells assessed as combination index at 8 nM after 72 hrs in presence of doxorubicin by SYBR green dye based fluorescence assay; assay type: functional; method in brief: as §2
Mus musculus [22] = assay: Upregulation of phospho Ser15-53 protein expression level in tumors of athymic nude mouse xenografted with human MDA-MB-231 cells at 20 mg/kg, ip qd administered every consecutive day in presence of doxorubicin at 5 mg/kg/week measured on day 51 by Western blot analysis relative to control; assay type: functional; method in brief: as §3
[23] = Drug uptake in serum of athymic nude mouse xenografted with human MDA-MB-231 cells at 20 mg/kg, ip qd administered for 16 consecutive days by HPLC/MS analysis; assay type: ADME, organism-based; conditions: read-out: Drug uptake
Method in brief: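 In the MDA-MB-231 xenografted nu/nu mice given 20 mg/kg/day i.p. for 16 days, serum drug concentration was measured by HPLC at the end of the study and confirmed by LCMS.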

[24] = Metabolic stability in human liver microsomes measured at > 60 mins in presence of NADPH by HPLC analysis; assay type: ADME, microsome; conditions: 1 h
MDA-MB-231 [25] = assay: Synergistic antiproliferative activity against human MDA-MB-231 cells assessed as combination index at ED90 after 72 hrs in presence of doxorubicin by SYBR green dye based fluorescence assay; assay type: functional; method in brief: as §2
[26] = Metabolic stability in rat liver microsomes measured at > 60 mins in presence of NADPH by HPLC analysis; assay type: ADME, microsome; conditions: 1 h
[27] = Inhibition of Wnt3A-induced Wnt transcription (unknown origin) expressed in HEK293 cells coexpressing TK-driven Rluc after 20 to 22 hrs by super-top flash reporter gene assay; assay type: cell-based; conditions: Homo sapiens
Method in brief: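 HEK-293 cells (DMEM, 10% FBS) were co-transfected with Super(8x)TOPflash, a Wnt3A expression vector and TK-driven Renilla luciferase. After 8 h at 37 °C, 5% CO2, cells were seeded at 25,000/well and treated at 1.6, 8, 40, 200, 1000 or 5000 nM, or with DMSO, for 20-22 h in triplicate. Firefly/Renilla luminescence was taken relative to DMSO, and IC50 was found by nonlinear regression.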

[28] = Lipophilicity, log D of the compound at pH 7; assay type: physicochemical; conditions: buffer
MCF7 [29] = assay: Antiproliferative activity against human MCF7 cells after 24 hrs by SYBR green dye based fluorescence assay; assay type: functional, cell-based; conditions: MCF7, 24 h; method in brief: as §1

Voltage-gated inwardly rectifying potassium channel KCNH2, sequence (Q12809 whole entry): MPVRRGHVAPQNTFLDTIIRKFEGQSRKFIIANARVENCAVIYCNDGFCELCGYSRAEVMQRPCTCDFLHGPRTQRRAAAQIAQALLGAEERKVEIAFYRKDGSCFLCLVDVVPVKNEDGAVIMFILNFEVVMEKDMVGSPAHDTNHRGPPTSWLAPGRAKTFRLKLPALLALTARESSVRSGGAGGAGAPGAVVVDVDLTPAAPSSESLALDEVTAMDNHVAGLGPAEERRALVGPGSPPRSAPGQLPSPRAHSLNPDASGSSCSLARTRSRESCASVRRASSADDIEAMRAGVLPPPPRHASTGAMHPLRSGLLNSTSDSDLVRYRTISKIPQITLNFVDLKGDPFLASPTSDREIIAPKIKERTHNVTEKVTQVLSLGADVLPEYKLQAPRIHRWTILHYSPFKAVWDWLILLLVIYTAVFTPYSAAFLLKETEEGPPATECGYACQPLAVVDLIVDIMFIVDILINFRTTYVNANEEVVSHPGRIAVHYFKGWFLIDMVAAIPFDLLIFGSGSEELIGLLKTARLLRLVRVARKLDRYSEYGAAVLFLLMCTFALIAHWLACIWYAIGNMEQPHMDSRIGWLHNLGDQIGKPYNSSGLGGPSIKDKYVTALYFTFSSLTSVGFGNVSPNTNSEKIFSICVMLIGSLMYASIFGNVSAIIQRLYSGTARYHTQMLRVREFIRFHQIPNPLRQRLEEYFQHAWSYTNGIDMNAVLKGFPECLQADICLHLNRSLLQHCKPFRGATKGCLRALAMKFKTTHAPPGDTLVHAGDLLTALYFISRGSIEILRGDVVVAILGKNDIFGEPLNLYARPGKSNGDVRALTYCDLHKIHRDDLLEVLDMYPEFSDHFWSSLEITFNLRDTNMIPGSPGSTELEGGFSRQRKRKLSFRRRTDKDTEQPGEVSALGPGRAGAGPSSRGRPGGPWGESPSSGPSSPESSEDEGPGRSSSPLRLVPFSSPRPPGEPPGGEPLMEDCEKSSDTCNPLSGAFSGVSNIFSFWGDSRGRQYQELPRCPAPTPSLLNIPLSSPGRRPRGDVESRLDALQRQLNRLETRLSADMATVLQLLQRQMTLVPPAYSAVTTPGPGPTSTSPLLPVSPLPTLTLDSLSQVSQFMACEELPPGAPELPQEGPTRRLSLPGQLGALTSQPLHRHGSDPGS

Compound: CN1CCN(S(=O)(=O)c2ccc(N3CCCC3=O)cc2)c2ccccc21
- IC50 (MDA-MB-231 [1]): 13 nM
- CI (MCF7 [2]): 0.75
- Activity (MDA-MB-231 [3]): 154 mm3
- Activity (MDA-MB-231 [4]): 93.7 - 96.2%
- fold change (FC) (MCF7 [5]): 2 - 3
- CI (MDA-MB-231 [6]): 0.68
- logD [7]: 1.9
- fold change (FC) (Mus musculus [8]): 30
- fold change (FC) (MDA-MB-231 [9]): 2 - 3
- solubility [10]: 28.2 µM (≈ 10.5 µg/mL)
- Activity (MDA-MB-231 [11]): 93.7%
- CI (MCF7 [12]): <1
- inhibition (INH) [13]: Not Active
- inhibition (INH) [14]: Not Active
- Activity (MDA-MB-231 [15]): 24.7 mm3
- bioavailability [16]: 15 to 20%
- fold change (FC) (Mus musculus [17]): 1.5
- Activity (MDA-MB-231 [18]): 91.5%
- EC50 (MCF7 [19]): 13 nM
- CI (MCF7 [20]): 0.97
- CI (MDA-MB-231 [21]): <1
- fold change (FC) (Mus musculus [22]): 3
- concentration at 16 days [23]: 200 ng/mL
- Stability [24]: Stable
- CI (MDA-MB-231 [25]): 0.72
- Stability [26]: Stable
- IC50 [27]: 11 nM
- logD [28]: 1.9
- IC50 (MCF7 [29]): 10 nM
